In ChEMBL document CHEMBL1154277, “Discovery of N-substituted pyridinones as potent and selective inhibitors of p38 kinase” (Bioorg Med Chem Lett, 2009):

Legend:
[1] = molecular target: Ephrin type-A receptor 5 (Homo sapiens) (UniProt P54756); test: Inhibition of EPHA5 at 10 uM
[2] = molecular target: Ephrin type-B receptor 3 (Homo sapiens) (UniProt P54753); test: Inhibition of EPHB3 at 10 uM
[3] = molecular target: Ephrin type-B receptor 4 (Homo sapiens) (UniProt P54760); test: Inhibition of EPHB4 at 10 uM
[4] = molecular target: Tyrosine-protein kinase Fer (Homo sapiens) (UniProt P16591); test: Inhibition of FER at 10 uM
[5] = molecular target: Receptor-type tyrosine-protein kinase FLT3 (Homo sapiens) (UniProt P36888); test: Inhibition of FLT3 at 10 uM
[6] = tested on: Receptor-type tyrosine-protein kinase FLT3 (Homo sapiens), P36888 [D835Y]; test: Inhibition of FLT3 D835Y (mutant) at 10 uM
[7] = molecular target: Vascular endothelial growth factor receptor 3 (Homo sapiens) (UniProt P35916); test: Inhibition of FLT4 at 10 uM
Sequence of Vascular endothelial growth factor receptor 3 (Homo sapiens) (P35916 whole entry): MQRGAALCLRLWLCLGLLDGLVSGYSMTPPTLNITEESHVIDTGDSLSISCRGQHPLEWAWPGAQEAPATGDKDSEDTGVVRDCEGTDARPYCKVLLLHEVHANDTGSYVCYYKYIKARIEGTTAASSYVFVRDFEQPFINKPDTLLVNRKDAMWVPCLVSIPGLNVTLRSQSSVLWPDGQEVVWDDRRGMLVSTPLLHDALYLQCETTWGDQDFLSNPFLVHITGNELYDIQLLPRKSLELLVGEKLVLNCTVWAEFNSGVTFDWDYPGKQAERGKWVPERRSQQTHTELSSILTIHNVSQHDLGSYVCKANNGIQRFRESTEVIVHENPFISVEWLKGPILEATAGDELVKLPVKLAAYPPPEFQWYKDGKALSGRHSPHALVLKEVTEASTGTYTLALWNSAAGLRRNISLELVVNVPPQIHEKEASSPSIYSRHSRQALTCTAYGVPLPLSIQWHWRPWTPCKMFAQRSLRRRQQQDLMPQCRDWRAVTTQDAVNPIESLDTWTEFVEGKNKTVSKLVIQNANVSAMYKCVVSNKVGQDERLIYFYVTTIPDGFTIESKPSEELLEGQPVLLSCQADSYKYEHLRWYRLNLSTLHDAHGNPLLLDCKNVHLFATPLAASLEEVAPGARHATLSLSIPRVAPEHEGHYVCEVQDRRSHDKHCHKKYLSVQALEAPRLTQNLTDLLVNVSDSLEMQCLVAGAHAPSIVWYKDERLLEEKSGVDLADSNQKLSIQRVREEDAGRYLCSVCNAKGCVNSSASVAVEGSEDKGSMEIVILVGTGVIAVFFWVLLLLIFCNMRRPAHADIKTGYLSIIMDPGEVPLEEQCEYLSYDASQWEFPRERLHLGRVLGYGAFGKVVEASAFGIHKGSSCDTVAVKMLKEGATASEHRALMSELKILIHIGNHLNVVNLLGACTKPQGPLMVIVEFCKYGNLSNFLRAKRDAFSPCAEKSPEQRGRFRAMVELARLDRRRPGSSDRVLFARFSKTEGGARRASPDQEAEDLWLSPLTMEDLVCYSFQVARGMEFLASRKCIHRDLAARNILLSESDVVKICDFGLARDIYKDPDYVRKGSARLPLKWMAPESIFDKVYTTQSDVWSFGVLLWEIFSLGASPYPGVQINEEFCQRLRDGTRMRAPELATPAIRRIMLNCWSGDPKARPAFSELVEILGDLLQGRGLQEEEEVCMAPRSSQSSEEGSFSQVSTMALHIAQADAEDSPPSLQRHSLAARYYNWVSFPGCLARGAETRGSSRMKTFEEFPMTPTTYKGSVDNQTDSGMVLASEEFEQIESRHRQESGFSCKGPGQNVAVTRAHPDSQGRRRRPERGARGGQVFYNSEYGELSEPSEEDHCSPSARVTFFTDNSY

[8] = molecular target: Vascular endothelial growth factor receptor 2 (Homo sapiens) (UniProt P35968); test: Inhibition of KDR at 10 uM
[9] = molecular target: Mast/stem cell growth factor receptor Kit (Homo sapiens) (UniProt P10721); test: Inhibition of KIT at 10 uM
[10] = tested on: Mast/stem cell growth factor receptor Kit (Homo sapiens), P10721 [T670I]; test: Inhibition of KIT T670I (mutant) at 10 uM
[11] = molecular target: Dual specificity mitogen-activated protein kinase kinase 2 (Homo sapiens) (UniProt P36507); test: Inhibition of MEK2 at 10 uM
[12] = Inhibition of KHS1 at 10 uM
[13] = molecular target: G protein-coupled receptor kinase 6 (Homo sapiens) (UniProt P43250); test: Inhibition of GRK6 at 10 uM
[14] = molecular target: Glycogen synthase kinase-3 alpha (Homo sapiens) (UniProt P49840); test: Inhibition of GSK3alpha at 10 uM
[15] = molecular target: T1, Mitogen-activated protein kinase 14 (Homo sapiens, UniProt Q16539); test: Inhibition of p38alpha at 10 uM
T1 sequence (Q16539 whole entry): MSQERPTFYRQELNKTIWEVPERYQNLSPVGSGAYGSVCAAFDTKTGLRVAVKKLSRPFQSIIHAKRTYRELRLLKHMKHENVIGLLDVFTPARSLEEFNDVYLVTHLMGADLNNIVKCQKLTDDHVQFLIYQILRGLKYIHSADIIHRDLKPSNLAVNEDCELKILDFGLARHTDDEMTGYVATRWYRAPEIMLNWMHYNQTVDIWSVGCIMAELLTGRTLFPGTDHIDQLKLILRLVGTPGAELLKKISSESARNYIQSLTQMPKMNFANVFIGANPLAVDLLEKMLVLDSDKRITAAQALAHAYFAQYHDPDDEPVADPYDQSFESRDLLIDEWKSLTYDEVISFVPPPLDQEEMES

[16] = molecular target: Serine/threonine-protein kinase MARK2 (Homo sapiens) (UniProt Q7KZI7); test: Inhibition of MARK2 at 10 uM
[17] = molecular target: Tyrosine-protein kinase Mer (Homo sapiens) (UniProt Q12866); test: Inhibition of MERTK at 10 uM
[18] = tested on: Hepatocyte growth factor receptor (Homo sapiens), P08581 [M1250T]; test: Inhibition of MET M1250T (mutant) at 10 uM
[19] = molecular target: Serine/threonine-protein kinase 26 (Homo sapiens) (UniProt Q9P289); test: Inhibition of MST4 at 10 uM
[20] = molecular target: Myosin light chain kinase 2, skeletal/cardiac muscle (Homo sapiens) (UniProt Q9H1R3); test: Inhibition of MYLK2 at 10 uM
[21] = molecular target: Serine/threonine-protein kinase Nek2 (Homo sapiens) (UniProt P51955); test: Inhibition of NEK2 at 10 uM
[22] = molecular target: Platelet-derived growth factor receptor beta (Homo sapiens) (UniProt P09619); test: Inhibition of PDGFRbeta at 10 uM
[23] = molecular target: Serine/threonine-protein kinase pim-1 (Homo sapiens) (UniProt P11309); test: Inhibition of PIM1 at 10 uM
[24] = molecular target: Serine/threonine-protein kinase PLK2 (Homo sapiens) (UniProt Q9NYY3); test: Inhibition of PLK2 at 10 uM
[25] = molecular target: Serine/threonine-protein kinase D3 (Homo sapiens) (UniProt O94806); test: Inhibition of PKD3 at 10 uM
[26] = molecular target: RAF proto-oncogene serine/threonine-protein kinase (Homo sapiens) (UniProt P04049); test: Inhibition of cRAF at 10 uM
[27] = molecular target: Ribosomal protein S6 kinase alpha-2 (Homo sapiens) (UniProt Q15349); test: Inhibition of RSK3 at 10 uM
[28] = molecular target: SRSF protein kinase 2 (Homo sapiens) (UniProt P78362); test: Inhibition of SRPK2 at 10 uM
[29] = molecular target: Testis-specific serine/threonine-protein kinase 2 (Homo sapiens) (UniProt Q96PF2); test: Inhibition of TSSK2 at 10 uM
[30] = molecular target: Tyrosine-protein kinase Yes (Homo sapiens) (UniProt P07947); test: Inhibition of YES1 at 10 uM
[31] = molecular target: T1, Mitogen-activated protein kinase 14; test: Inhibition of p38alpha
PBMC = test: Antiinflammatory activity against human PBMC assessed as inhibition of LPS-induced TNFalpha release; assay type: functional, cell-based
Rattus norvegicus = test: Antiinflammatory activity in Lewis rat assessed as inhibition of LPS-induced TNFalpha release at 5 mg/kg administered before LPS challenge and measured after 4 hrs by ELISA; assay type: functional
Method in brief: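 Rat LPS challenge. The compound was given at –4 h relative to LPS, at the dose in mg/kg shown for each line. Read-out is percent inhibition of TNFα.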

[32] = molecular target: Inhibitor of nuclear factor kappa-B kinase subunit alpha (Homo sapiens) (UniProt O15111); test: Inhibition of IKKalpha at 10 uM
[33] = molecular target: Serine/threonine-protein kinase haspin (Homo sapiens) (UniProt Q8TF76); test: Inhibition of GSG2 at 10 uM
[34] = molecular target: Interleukin-1 receptor-associated kinase 1 (Homo sapiens) (UniProt P51617); test: Inhibition of IRAK1 at 10 uM
[35] = molecular target: Tyrosine-protein kinase ABL1 (Homo sapiens) (UniProt P00519); test: Inhibition of ABL1 at 10 uM
Sequence of Tyrosine-protein kinase ABL1 (Homo sapiens) (P00519 whole entry): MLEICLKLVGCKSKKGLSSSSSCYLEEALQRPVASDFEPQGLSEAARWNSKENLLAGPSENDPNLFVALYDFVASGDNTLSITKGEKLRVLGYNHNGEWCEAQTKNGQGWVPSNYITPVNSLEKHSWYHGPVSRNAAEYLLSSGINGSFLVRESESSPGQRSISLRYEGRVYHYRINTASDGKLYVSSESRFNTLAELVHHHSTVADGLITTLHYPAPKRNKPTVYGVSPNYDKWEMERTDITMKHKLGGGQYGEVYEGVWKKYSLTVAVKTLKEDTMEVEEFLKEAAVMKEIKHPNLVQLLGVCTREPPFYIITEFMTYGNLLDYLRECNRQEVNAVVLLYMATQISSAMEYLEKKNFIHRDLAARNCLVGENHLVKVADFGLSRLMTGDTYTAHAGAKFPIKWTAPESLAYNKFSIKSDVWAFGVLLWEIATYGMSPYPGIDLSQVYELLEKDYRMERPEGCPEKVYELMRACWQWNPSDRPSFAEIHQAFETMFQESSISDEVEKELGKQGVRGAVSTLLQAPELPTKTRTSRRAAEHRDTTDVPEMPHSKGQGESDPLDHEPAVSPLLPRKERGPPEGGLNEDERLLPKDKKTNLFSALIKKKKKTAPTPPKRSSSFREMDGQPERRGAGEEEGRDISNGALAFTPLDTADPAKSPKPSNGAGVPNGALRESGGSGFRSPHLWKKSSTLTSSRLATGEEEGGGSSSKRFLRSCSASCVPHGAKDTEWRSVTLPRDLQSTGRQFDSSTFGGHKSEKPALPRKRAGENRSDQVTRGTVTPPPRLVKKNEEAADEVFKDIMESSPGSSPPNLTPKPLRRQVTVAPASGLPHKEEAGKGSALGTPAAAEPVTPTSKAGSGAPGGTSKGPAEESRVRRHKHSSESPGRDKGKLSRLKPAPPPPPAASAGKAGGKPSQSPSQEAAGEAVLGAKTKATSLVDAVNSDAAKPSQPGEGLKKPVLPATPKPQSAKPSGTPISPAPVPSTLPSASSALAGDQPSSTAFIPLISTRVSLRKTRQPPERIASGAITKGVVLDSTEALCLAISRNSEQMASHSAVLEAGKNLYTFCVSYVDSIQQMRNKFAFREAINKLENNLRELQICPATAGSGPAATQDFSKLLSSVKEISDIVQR

[36] = molecular target: G protein-coupled receptor kinase 3 (Homo sapiens) (UniProt P35626); test: Inhibition of GRK3 at 10 uM
[37] = molecular target: Serine/threonine-protein kinase B-raf (Homo sapiens) (UniProt P15056); test: Inhibition of B-Raf at 10 uM
[38] = molecular target: Calcium/calmodulin-dependent protein kinase type II subunit alpha (Homo sapiens) (UniProt Q9UQM7); test: Inhibition of CAMK2alpha at 10 uM
[39] = molecular target: Calcium/calmodulin-dependent protein kinase type II subunit delta (Homo sapiens) (UniProt Q13557); test: Inhibition of CAMK2delta at 10 uM
Sequence of Calcium/calmodulin-dependent protein kinase type II subunit delta (Homo sapiens) (Q13557 whole entry): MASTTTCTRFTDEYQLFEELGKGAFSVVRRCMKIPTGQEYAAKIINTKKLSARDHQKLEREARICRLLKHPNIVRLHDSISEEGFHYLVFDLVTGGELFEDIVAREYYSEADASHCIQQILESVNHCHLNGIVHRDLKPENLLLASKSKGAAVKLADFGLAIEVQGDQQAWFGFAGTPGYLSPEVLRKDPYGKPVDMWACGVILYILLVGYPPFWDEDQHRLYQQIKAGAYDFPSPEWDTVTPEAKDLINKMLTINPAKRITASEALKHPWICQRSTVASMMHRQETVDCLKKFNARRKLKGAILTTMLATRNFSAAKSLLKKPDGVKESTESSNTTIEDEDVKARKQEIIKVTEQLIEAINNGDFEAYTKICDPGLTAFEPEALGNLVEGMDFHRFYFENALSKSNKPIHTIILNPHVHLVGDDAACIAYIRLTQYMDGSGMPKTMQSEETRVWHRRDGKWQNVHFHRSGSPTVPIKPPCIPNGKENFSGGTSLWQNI

[40] = molecular target: Cyclin-dependent kinase 2/cyclin A (Homo sapiens) (UniProt P24941+P20248+P78396); test: Inhibition of CDK2/cyclinA at 10 uM; assay type: protein-complex assay
[41] = molecular target: Serine/threonine-protein kinase Chk1 (Homo sapiens) (UniProt O14757); test: Inhibition of CHK1 at 10 uM
[42] = molecular target: Casein kinase II subunit alpha (Homo sapiens) (UniProt P68400); test: Inhibition of CK2alpha1 at 10 uM
Sequence of Casein kinase II subunit alpha (Homo sapiens) (P68400 whole entry, looked up): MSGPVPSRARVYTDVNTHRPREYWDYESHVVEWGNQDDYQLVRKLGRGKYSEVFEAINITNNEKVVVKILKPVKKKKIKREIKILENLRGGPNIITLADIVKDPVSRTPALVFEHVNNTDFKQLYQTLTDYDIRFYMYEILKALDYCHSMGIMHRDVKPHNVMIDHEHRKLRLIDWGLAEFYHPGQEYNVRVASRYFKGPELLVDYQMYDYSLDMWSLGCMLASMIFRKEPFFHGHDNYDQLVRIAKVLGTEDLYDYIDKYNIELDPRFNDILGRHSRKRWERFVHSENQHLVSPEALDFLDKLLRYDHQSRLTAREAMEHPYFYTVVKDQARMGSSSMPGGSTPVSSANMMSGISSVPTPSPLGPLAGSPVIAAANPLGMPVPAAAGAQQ

[43] = tested on: Epidermal growth factor receptor (Homo sapiens), P00533 [L861Q]; test: Inhibition of EGFR L861Q (mutant) at 10 uM; assay type: protein assay
Sequence of Epidermal growth factor receptor (Homo sapiens), P00533 [L861Q] (P00533 whole entry L861Q): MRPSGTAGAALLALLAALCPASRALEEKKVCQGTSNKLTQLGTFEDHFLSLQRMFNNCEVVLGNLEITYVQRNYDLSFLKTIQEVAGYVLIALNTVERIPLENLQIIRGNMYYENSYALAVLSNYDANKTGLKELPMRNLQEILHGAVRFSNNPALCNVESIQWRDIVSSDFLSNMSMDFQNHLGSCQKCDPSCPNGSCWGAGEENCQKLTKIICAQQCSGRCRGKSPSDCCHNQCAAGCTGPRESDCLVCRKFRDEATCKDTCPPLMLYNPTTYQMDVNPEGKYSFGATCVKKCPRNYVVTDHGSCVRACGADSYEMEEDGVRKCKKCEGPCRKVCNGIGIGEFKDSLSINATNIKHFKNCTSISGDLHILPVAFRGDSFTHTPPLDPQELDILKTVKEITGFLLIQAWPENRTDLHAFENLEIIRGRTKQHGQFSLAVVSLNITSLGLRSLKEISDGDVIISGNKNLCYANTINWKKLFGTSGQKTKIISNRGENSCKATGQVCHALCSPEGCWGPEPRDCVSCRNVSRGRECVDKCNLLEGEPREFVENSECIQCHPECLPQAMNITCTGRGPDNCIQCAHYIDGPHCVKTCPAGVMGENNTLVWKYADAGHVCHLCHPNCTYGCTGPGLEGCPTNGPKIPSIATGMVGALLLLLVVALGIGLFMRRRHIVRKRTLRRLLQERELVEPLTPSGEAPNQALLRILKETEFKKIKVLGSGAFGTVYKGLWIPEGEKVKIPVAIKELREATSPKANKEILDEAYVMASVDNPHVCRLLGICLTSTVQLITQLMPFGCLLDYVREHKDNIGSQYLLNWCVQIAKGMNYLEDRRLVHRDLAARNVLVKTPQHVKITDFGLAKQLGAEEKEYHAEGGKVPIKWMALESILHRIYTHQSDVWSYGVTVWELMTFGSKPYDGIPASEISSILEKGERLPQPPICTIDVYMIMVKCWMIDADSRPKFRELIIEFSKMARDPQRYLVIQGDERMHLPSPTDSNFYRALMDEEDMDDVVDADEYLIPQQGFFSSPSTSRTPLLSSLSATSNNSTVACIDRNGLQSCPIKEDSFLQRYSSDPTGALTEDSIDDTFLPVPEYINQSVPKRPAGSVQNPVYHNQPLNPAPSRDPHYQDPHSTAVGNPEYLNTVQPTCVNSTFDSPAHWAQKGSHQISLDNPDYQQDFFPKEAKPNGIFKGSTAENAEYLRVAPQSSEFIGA

[44] = molecular target: Ephrin type-A receptor 3 (Homo sapiens) (UniProt P29320); test: Inhibition of EPHA3 at 10 uM

Cc1cc(OCc2ccc(F)cc2F)c(Br)c(=O)n1Cc1ccc(CN(C)C)cc1
87%: inhibition in vivo at 5 mg/kg (Rattus norvegicus)
< 50%: inhibition [1] | inhibition [2] | inhibition [3] | inhibition [4] | inhibition [5] | inhibition [6] | inhibition [7] | inhibition [8] | inhibition [9] | inhibition [10] | inhibition [11] | inhibition [12] | inhibition [13] | inhibition [14] | inhibition [16] | inhibition [17] | inhibition [18] | inhibition [19] | inhibition [20] | inhibition [21] | inhibition [22] | inhibition [23] | inhibition [24] | inhibition [25] | inhibition [26] | inhibition [27] | inhibition [28] | inhibition [29] | inhibition [30] | inhibition [32] | inhibition [33] | inhibition [34] | inhibition [35] | inhibition [36] | inhibition [37] | inhibition [38] | inhibition [39] | inhibition [40] | inhibition [41] | inhibition [42] | inhibition [43] | inhibition [44]
44 nM: IC50 (PBMC)
100%: inhibition [15]
59 nM: IC50 [31]
